Data reported in ChEMBL document CHEMBL2417481, “Regioselective synthesis of 6-substituted-2-amino-5-bromo-4(3H)-pyrimidinones and evaluation of their antiviral activity” (Eur J Med Chem, 2013).

Columns and labels:
[1] = tested on: Influenza B virus; assay: Antiviral activity against Influenza B virus infected in MDCK cells assessed as reduction in virus-induced cytopathogenicity; format: functional, organism-based
Method in brief: (§1)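 Confluent cell monolayers (Vero, HeLa, HEL or MDCK, as named in each line) were infected with 100 CCID50 of virus while exposed to a range of compound concentrations. Cytopathicity was scored once it was complete in untreated infected controls.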

[2] = tested on: Influenza A virus; assay: Antiviral activity against Influenza A virus H1N1 infected in MDCK cells assessed as reduction in virus-induced cytopathogenicity; format: functional, organism-based; method in brief: as §1
[3] = Cytotoxicity against MDCK cells assessed as morphological changes; format: cell-based, Canis lupus familiaris; conditions: dog
[4] = tested on: Influenza A virus; assay: Antiviral activity against Influenza A virus […] infected in MDCK cells assessed as reduction in virus-induced cytopathogenicity; format: functional, organism-based; method in brief: as §1
[5] = tested on: Cytomegalovirus; assay: Antiviral activity against Cytomegalovirus AD-169 infected in human HEL cells assessed as reduction in virus plaque formation; format: functional, organism-based; conditions: Human betaherpesvirus 5, AD-169, HEL
Method in brief: (§2)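 Confluent HEL fibroblasts were inoculated with 100 PFU of CMV at graded compound concentrations. Plaques were counted once formation was complete in untreated infected controls.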

[6] = tested on: Coxsackievirus B4; assay: Antiviral activity against Coxsackievirus B4 infected in african green monkey Vero cells assessed as reduction in virus-induced cytopathogenicity; format: functional, organism-based; conditions: Enterovirus B; method in brief: as §1
[7] = tested on: Human alphaherpesvirus 1; assay: Antiviral activity against Herpes simplex virus-1 KOS infected in human HEL cells assessed as reduction in virus-induced cytopathogenicity; format: functional, organism-based; conditions: Human alphaherpesvirus 1, KOS; method in brief: as §1
[8] = tested on: Punta Toro virus; assay: Antiviral activity against Punta Toro virus infected in african green monkey Vero cells assessed as reduction in virus-induced cytopathogenicity; format: functional, organism-based; method in brief: as §1
[9] = tested on: Feline coronavirus; assay: Antiviral activity against Feline coronavirus infected in cat CRFK cells assessed as inhibition of virus-induced cytopathic effect by MTS assay; format: functional, organism-based; conditions: Alphacoronavirus 1, CRFK
[10] = tested on: Sindbis virus; assay: Antiviral activity against Sindbis virus infected in african green monkey Vero cells assessed as reduction in virus-induced cytopathogenicity; format: functional, organism-based; method in brief: as §1
[11] = tested on: Human alphaherpesvirus 3; assay: Antiviral activity against thymidine kinase negative Varicella-zoster virus 07-1 infected in human HEL cells assessed as reduction in the virus plaque formation; format: functional, organism-based; conditions: Human alphaherpesvirus 3, 07-1, HEL
Method in brief: (§3)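 Confluent HEL fibroblast cultures received 20 PFU of VZV together with varying compound concentrations. Plaque formation was read when it reached completion in untreated virus controls.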

[12] = Cytotoxicity against human HEL cells assessed as morphological changes; format: cell-based
[13] = tested on: Felid alphaherpesvirus 1; assay: Antiviral activity against Feline Herpes virus infected in cat CRFK cells assessed as inhibition of virus-induced cytopathic effect by MTS assay; format: functional, organism-based; conditions: Felid alphaherpesvirus 1, CRFK
[14] = Cytotoxicity against african green monkey Vero cells assessed as morphological changes; format: cell-based; conditions: chlorocebus sabaeus
[15] = Cytotoxicity against human HeLa cells assessed as morphological changes; format: cell-based
[16] = tested on: Vesicular stomatitis virus; assay: Antiviral activity against Vesicular stomatitis virus infected in human HEL cells assessed as reduction in virus-induced cytopathogenicity; format: functional, organism-based; method in brief: as §1
[17] = tested on: Respiratory syncytial virus; assay: Antiviral activity against Respiratory syncytial virus Long infected in human HeLa cells assessed as reduction in virus-induced cytopathogenicity; format: functional, organism-based; method in brief: as §1
[18] = tested on: Human alphaherpesvirus 1; assay: Antiviral activity against thymidine kinase negative […] Herpes simplex virus-1 KOS infected in human HEL cells assessed as reduction in virus-induced cytopathogenicity; format: functional, organism-based; conditions: Human alphaherpesvirus 1, KOS; method in brief: as §1
[19] = tested on: Human alphaherpesvirus 3; assay: Antiviral activity against thymidine kinase positive Varicella-zoster virus OKA infected in human HEL cells assessed as reduction in virus plaque formation; format: functional, cell-based, Human herpesvirus 3 strain Oka vaccine; conditions: Human alphaherpesvirus 3, OKA; method in brief: as §3
[20] = tested on: Mammalian orthoreovirus 1; assay: Antiviral activity against Reovirus-1 infected in african green monkey Vero cells assessed as reduction in virus-induced cytopathogenicity; format: functional, organism-based; conditions: Mammalian orthoreovirus 1, Vero
Method in brief: (§4)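 Confluent Vero monolayers in 96-well plates were inoculated with 100 CCID50 of virus together with varying compound concentrations. Cytopathicity was scored once it was complete in untreated virus-infected control cultures.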

[21] = tested on: Vesicular stomatitis virus; assay: Antiviral activity against Vesicular stomatitis virus infected in human HeLa cells assessed as reduction in virus-induced cytopathogenicity; format: functional, organism-based; method in brief: as §1
[22] = tested on: Cytomegalovirus; assay: Antiviral activity against Cytomegalovirus Davis infected in human HEL cells assessed as reduction in virus plaque formation; format: functional, organism-based; conditions: Human betaherpesvirus 5, Davis; method in brief: as §2
[23] = Cytotoxicity against cat CRFK cells assessed as cell viability by MTS assay; format: cell-based, Felis catus
[24] = tested on: Human respirovirus 3; assay: Antiviral activity against Parainfluenza virus 3 infected in african green monkey Vero cells assessed as reduction in virus-induced cytopathogenicity; format: functional, organism-based; conditions: Human respirovirus 3, Vero; method in brief: as §4
[25] = tested on: Coxsackievirus B4; assay: Antiviral activity against Coxsackievirus B4 infected in human HeLa cells assessed as reduction in virus-induced cytopathogenicity; format: functional, organism-based; conditions: Enterovirus B; method in brief: as §1
[26] = tested on: Human alphaherpesvirus 2; assay: Antiviral activity against Herpes simplex virus-2 G infected in human HEL cells assessed as reduction in virus-induced cytopathogenicity; format: functional, organism-based; conditions: Human alphaherpesvirus 2, strain G; method in brief: as §1

| SMILES | EC50 [1] [µM] | EC50 [2] [µM] | MCC [3] [µM] | EC50 [4] [µM] | EC50 [5] [µM] | EC50 [6] [µM] | EC50 [7] [µM] | EC50 [8] [µM] | EC50 [9] [µM] | EC50 [10] [µM] | EC50 [11] [µM] | MCC [12] [µM] | EC50 [13] [µM] | MCC [14] [µM] | MCC [15] [µM] | EC50 [16] [µM] | EC50 [17] [µM] | EC50 [22] [µM] | MCC [23] [µM] | EC50 [26] [µM] | other results |
| --- | --- | --- | --- | --- | --- | --- | --- | --- | --- | --- | --- | --- | --- | --- | --- | --- | --- | --- | --- | --- | --- |
| NC12CC3CC(CC(C3)C1)C2 [AMANTADINE] | > 200 | 140 | > 200 | 0.8 |  |  |  |  |  |  |  |  |  |  |  |  |  |  |  |  |  |
| Nc1nc(CCc2ccccc2)c(Br)c(=O)[nH]1 | > 100 | > 100 | > 100 | > 100 | > 100 | > 100 | > 100 | > 100 | > 100 | > 100 | > 100 | > 100 | > 100 | > 100 | > 100 | > 100 | > 100 | > 100 | > 100 | > 100 | EC50 [18]: > 100 µM; EC50 [19]: > 100 µM; EC50 [20]: > 100 µM; EC50 [21]: > 100 µM; EC50 [24]: > 100 µM; EC50 [25]: > 100 µM |
| CC(C)(O)Cc1nc(N)[nH]c(=O)c1Br | > 100 | > 100 | > 100 | > 100 | 100 | > 100 | > 100 | > 100 | > 100 | > 100 | 79.5 | > 100 | > 100 | > 100 | > 100 | > 100 | > 100 | > 100 | > 100 | > 100 | EC50 [18]: > 100 µM; EC50 [19]: 100 µM; EC50 [20]: > 100 µM; EC50 [21]: 45 µM; EC50 [24]: > 100 µM; EC50 [25]: > 100 µM |
| Nc1nc2c(ncn2COCCO)c(=O)[nH]1 [ACYCLOVIR] |  |  |  |  |  |  |  |  |  |  |  | > 250 |  |  |  | > 250 |  |  |  |  |  |
| Nc1nc(CC(O)c2ccccc2C(F)(F)F)c(Br)c(=O)[nH]1 (stereo not given) | > 100 | > 100 | > 100 | > 100 | > 100 | > 100 | > 100 | > 100 | > 100 | > 100 | > 100 | > 100 | > 100 | > 100 | > 100 | > 100 | > 100 | > 100 | > 100 | > 100 | EC50 [18]: > 100 µM; EC50 [19]: > 100 µM; EC50 [20]: > 100 µM; EC50 [21]: > 100 µM; EC50 [24]: > 100 µM; EC50 [25]: > 100 µM |
| COc1ccc(/C=C/c2nc(N)[nH]c(=O)c2Br)cc1OC | > 20 | > 20 | 100 | > 20 | > 100 | > 100 | > 100 | > 100 | > 100 | > 100 | > 100 | > 100 | > 100 | > 100 | > 100 | > 100 | > 100 | > 100 | > 100 | > 100 | EC50 [18]: > 100 µM; EC50 [19]: > 100 µM; EC50 [20]: > 100 µM; EC50 [21]: 45 µM; EC50 [24]: > 100 µM; EC50 [25]: > 100 µM |
| CCCc1nc(N)[nH]c(=O)c1Br | > 100 | > 100 | > 100 | > 100 | > 100 | > 100 | > 100 | > 100 | > 100 | > 100 | > 100 | > 100 | > 100 | > 100 | > 100 | > 100 | > 100 | > 100 | > 100 | > 100 | EC50 [18]: > 100 µM; EC50 [19]: > 100 µM; EC50 [20]: > 100 µM; EC50 [21]: > 100 µM; EC50 [24]: > 100 µM; EC50 [25]: > 100 µM |
| Nc1nc2c(ncn2COC(CO)CO)c(=O)[nH]1 [GANCICLOVIR] |  |  |  |  | 3.1 |  | > 100 |  | > 100 |  |  | > 100 | 0.9 |  | > 100 |  |  | 0.38 | > 100 | 0.9 |  |
